From ChEMBL document CHEMBL1131724, “The structure-based design and synthesis of selective inhibitors of Trypanosoma cruzi dihydrofolate reductase” (Bioorg Med Chem Lett, 1999)

Tests used:
[1] = In vitro activity against the amastigote stage of the parasite cultured in mouse fibroblasts (L-6 cells); type: functional, cell-based
Method in brief: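 L-6 mouse fibroblasts seeded, infected next day with trypomastigote T. cruzi expressing beta-galactosidase; after two days medium replaced with serial drug dilutions; four-day incubation; chlorophenol red beta-D-galactopyranoside substrate added, absorbance read at 540 nm 2-6 h later to quantify parasite growth; IC50 determined.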

Dihydrofolate reductase = target: T1, Dihydrofolate reductase (Homo sapiens, UniProt P00374); assay: Inhibitory activity against dihydrofolate reductase in humans
T1 sequence (P00374 whole entry): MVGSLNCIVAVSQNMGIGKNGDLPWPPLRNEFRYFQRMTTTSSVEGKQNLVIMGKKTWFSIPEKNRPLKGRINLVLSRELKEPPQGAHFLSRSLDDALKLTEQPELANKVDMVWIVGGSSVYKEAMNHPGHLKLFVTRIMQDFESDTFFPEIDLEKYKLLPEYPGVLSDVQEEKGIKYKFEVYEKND

[2] = Selectivity for Trypanosoma cruzi dihydrofolate reductase compared to human dihydrofolate reductase

SMILES | IC50 [1] | Ki (Dihydrofolate reductase) | Selectivity [2]
Nc1nc(N)c2nc(CN(CCCC(=O)O)c3ccc(C(=O)NC(CCC(=O)O)C(=O)O)cc3)cnc2n1 (stereo not given) | > 171 µM |  | 
Nc1nc(N)c2nc(CN(CCCCCC(=O)O)c3ccc(C(=O)NC(CCC(=O)O)C(=O)O)cc3)cnc2n1 (stereo not given) | 11.5 µM | 0.00163 µM | 8.9
CCOC(=O)CCCN(Cc1cnc2nc(N)nc(N)c2n1)c1ccc(C(=O)NC(CCC(=O)OCC)C(=O)OCC)cc1 (stereo not given) | 61 µM |  | 
Nc1nc(N)c2nc(CN(CCCCC(=O)O)c3ccc(C(=O)NC(CCC(=O)O)C(=O)O)cc3)cnc2n1 (stereo not given) | > 167 µM | 0.00145 µM | 11.1
CN(Cc1cnc2nc(N)nc(N)c2n1)c1ccc(C(=O)N[C@@H](CCC(=O)O)C(=O)O)cc1 [METHOTREXATE] | 9.2 µM |  | 
CCOC(=O)CCCCN(Cc1cnc2nc(N)nc(N)c2n1)c1ccc(C(=O)NC(CCC(=O)OCC)C(=O)OCC)cc1 (stereo not given) | 38.8 µM | 0.453 µM | 9.9
CCOC(=O)CCCCCN(Cc1cnc2nc(N)nc(N)c2n1)c1ccc(C(=O)NC(CCC(=O)OCC)C(=O)OCC)cc1 (stereo not given) | 53.5 µM | 0.485 µM | 8.71
